# PRMT1 inh = blocks human protein arginine methyltransferase 1; Q99873; recombinant PRMT1, activity-based probe fluorescence polarization; inhibition, % at 2.79 µM; 370,000 compounds, 1.3% hits; AID 652257;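 active = inhibition above about 21% made by adding two undisclosed values, limit read from the data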
# LEDGF integ inh = blocks HIV-1 LEDGF/p75-dependent DNA integration; AID 743269; inhibition, % at 3.7 µM; 370,000 compounds, 0.64% hits; TR-FRET IN-LEDGF/p75 DNA integration, Eu/Cy5;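 active = inhibition above the screen-wide mean plus 3 SD, cut at about 13% in these data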;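 note: signal is the Cy5 over europium emission ratio at 671 and 618 nm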
# rCAG RNA binder = molecules binding r(CAG) RNA repeats. 370,000 compounds, 1.3% hits. AID 651821. inhibition, % at 3 µM. r(CAG) RNA repeat, TO-PRO-1 dye displacement fluorescence;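 active = inhibition above the plate cutoff, the mean of all test compounds on that plate plus 3 SD, cut at about 35% in these data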;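 note: higher means more dye released from RNA so lower well fluorescence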
# ABHD4 inh = ABHD4 (mouse) inhibition, primary FP screen; Q8VD66; purified mABHD4, FP-Rh probe fluorescence polarization; inhibition, % at 8.92 µM; 370,000 compounds, 0.54% hits; AID 720543;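 active = inhibition exceeding the mean over every tested compound plus 3 SD, cut at about 30% in these data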
#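 Assay system: wild-type mouse ABHD4 protein; compound: single nominal dose of 8.92 µM, 0.89% DMSO final; schedule: 45 min + 60 min at 25 °C; measured by: FP readout, ex 525 nm / em 598 nm; evaluation: % inhibition of FP-Rh probe binding versus controls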
# HTRA1 inhibitor = blocks human HTRA1 serine peptidase; Q92743; recombinant HTRA1, FP-rhodamine activity-based probe, fluorescence polarization; inhibition, % at 5.96 µM; 340,000 compounds, 0.5% hits; in the data active = inhibition above about 36%
# DAGLB inhibitor = blocks human DAGLB lipase activity | 340,000 compounds, 0.059% hits | Q8NCG7 | inhibition, % at 5.17 µM | HEK293T DAGLB membrane lysate, EnzChek fluorogenic substrate; in the data active = inhibition above about 34%
# Target sequence (Q8NCG7 whole entry, looked up): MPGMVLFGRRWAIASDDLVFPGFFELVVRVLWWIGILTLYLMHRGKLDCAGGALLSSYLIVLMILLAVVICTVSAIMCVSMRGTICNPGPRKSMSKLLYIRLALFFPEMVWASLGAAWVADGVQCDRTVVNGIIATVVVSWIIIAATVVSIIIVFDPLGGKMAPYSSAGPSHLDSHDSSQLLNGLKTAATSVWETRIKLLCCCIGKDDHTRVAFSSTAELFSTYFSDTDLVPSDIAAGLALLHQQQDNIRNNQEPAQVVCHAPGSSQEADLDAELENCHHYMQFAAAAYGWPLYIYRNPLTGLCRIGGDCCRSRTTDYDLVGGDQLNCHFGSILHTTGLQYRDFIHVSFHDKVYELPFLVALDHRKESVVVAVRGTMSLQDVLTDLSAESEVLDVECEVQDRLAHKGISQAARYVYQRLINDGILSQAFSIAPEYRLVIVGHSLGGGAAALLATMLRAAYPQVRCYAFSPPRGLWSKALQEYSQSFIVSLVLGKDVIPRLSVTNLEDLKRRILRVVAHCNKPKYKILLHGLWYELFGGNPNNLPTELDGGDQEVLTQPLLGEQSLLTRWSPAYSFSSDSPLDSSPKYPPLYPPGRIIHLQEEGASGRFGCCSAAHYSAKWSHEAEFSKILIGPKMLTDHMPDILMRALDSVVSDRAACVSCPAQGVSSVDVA
# Numbers stand for hits; n = inactive; x = not tested or not shown. Only some compounds are listed: those with a hit (about 3.2% of all), similar ones and a draw of the others.
SMILES,PRMT1 inh,LEDGF integ inh,rCAG RNA binder,ABHD4 inh,HTRA1 inhibitor,DAGLB inhibitor
C/C=C/C=C\C(=O)Nc1cccc(C2=NOC3(C2)C[C@@H](C(N)=O)N(C(=O)c2cc([N+](=O)[O-])cc([N+](=O)[O-])c2C)C3)c1 (stereo partly specified),24.5,n,n,n,n,n
C=C(C)C(=O)Nc1cccc(C2=NOC3(C2)C[C@@H](C(N)=O)N(C(=O)CCCCC)C3)c1 (stereo partly specified),n,41.4,n,n,n,n
CCN(CC)c1ccc(C(=O)N2CCN(Cc3ccccc3)CC2)cc1,n,n,n,n,n,n
CCOC(=O)c1ccc(-n2[nH]c(-c3ccccc3)cc2=O)cc1,n,n,49,n,n,n
COc1cc(C2C(C#N)=C(N)Oc3c2ccc2ccccc32)ccc1OCC(=O)Nc1ccccc1C (stereo unspecified),n,n,36,n,n,n
C=CCn1c(SC)nnc1C1COc2ccccc2O1 (stereo unspecified),n,n,n,n,n,n
Cc1ccc(S(=O)(=O)NN2C(=O)/C(=C/c3ccc(C(=O)O)cc3)SC2=S)cc1,22,n,n,n,n,n
CN(C)c1ccc(C=Nc2ccccc2)cc1,n,n,n,n,n,n
Cc1onc(-c2ccccc2Cl)c1C(=O)NCCn1c(C)cc2ccccc21,x,x,x,x,47.6,n
Oc1ccc(-c2cnns2)c(O)c1,24,n,n,n,n,n
CCCC(=O)N(c1ccc2oc(=O)sc2c1)S(=O)(=O)c1ccccc1,50,n,n,n,n,n
COc1ccc(NC(=S)NC(=O)/C=C/c2cccs2)cc1,n,n,n,n,n,n
COC1=C/C(=C/c2c(N)n3c(nc2=O)sc2cc(S(C)(=O)=O)ccc23)C=CC1=O,n,n,n,n,n,n
Cc1cc(C(=O)Nc2cccc(/C=C/C(=O)O)c2)c(C)o1,n,n,n,n,n,n
Cc1ccc(NC(=O)CN2C(=O)N/C(=C/c3cc(C)n(-c4ccc(C(=O)O)cc4)c3C)C2=O)cc1,n,n,37,n,n,n
COc1ccccc1[N+](=O)[O-],n,n,n,n,n,n
CCOC(=O)C1CCCN(C(=O)c2ccc3[nH]c4c(c3c2)CC(C)CC4)C1 (stereo unspecified),n,n,n,n,n,n
CC[N+](CC)(CC=C(C)C)CC(=O)OC,n,n,n,n,n,n
O=C(CSc1nc2cc(Cl)ccc2s1)NC(=O)NCc1ccco1,21,n,n,n,n,n
Clc1cccc(CNc2ccn3nc(-c4ccco4)cc3n2)c1,23,n,n,n,x,x
Cc1cc(=O)[nH]c(SCC(=O)Nc2nc3ccccc3s2)n1,21.2,n,n,n,n,n
Nc1cc(=O)[nH]c(SCC(=O)Nc2cc(S(=O)(=O)N3CCCCCC3)ccc2Cl)n1,23,n,n,n,n,n
O=C(Cn1c(=O)n(CC(=O)N2CCCCC2)c(=O)c2sccc21)NCc1ccccc1,n,n,n,n,n,n
CCOCCn1c(CN2CCN(C(=O)c3ccco3)CC2)nc2c1c(=O)n(C)c(=O)n2C,n,n,n,n,n,n
CC(C)CCC(CCNCc1ccccn1)c1ccc(Cl)cc1 (stereo unspecified),n,15.3,n,n,n,n
SMILES,PRMT1 inh,LEDGF integ inh,rCAG RNA binder,ABHD4 inh,HTRA1 inhibitor,DAGLB inhibitor
Cc1ccc(C(=O)O)cc1NC(=O)CSc1nnc(-c2ccccc2F)n1C1CCCCC1,n,n,n,n,n,n
O=C(CSc1nc2nc(-c3cccs3)cc(C(F)(F)F)c2c(=O)[nH]1)Nc1ccc(F)c(F)c1,n,n,67.6,n,n,n
S=c1[nH]nc(Nc2ccccc2Cl)s1,23.4,n,n,n,n,n
CN(Cc1ccco1)c1ncnc2ccc(-c3ccoc3)cc12,n,20,n,n,n,n
Cc1nn(C(C)C(=O)NC2C(=O)N3C(C(=O)O)=C(CSc4nnnn4C)CSC23)cc1Cl (stereo unspecified),24.0,n,n,n,n,n
COc1cccc(/C=N/n2c(N)nc3ccccc32)c1OC,n,n,n,n,n,n
CCN(CC)CCn1c(SCC(=O)Nc2ccc3c(c2)CCC3)nc2ccccc2c1=O,21.2,n,n,n,n,n
O=C(/C=C/c1cccs1)NCc1cccs1,n,n,n,n,x,x
Cc1cccc2sc(N3CCN(C(=O)c4cccs4)CC3)nc12,n,n,n,n,n,n
C=CCn1c(SCC(=O)NC23CC4CC(CC(C4)C2)C3)nc2cc(C(=O)O)ccc2c1=O,n,n,34.5,n,n,n
CC(=O)c1cc(C#N)c(Oc2cc(C)cc(C)c2)nc1C,n,n,n,n,n,n
O=c1c2ccccc2nc(SCc2cccc(F)c2)n1C1CCCC1,n,n,n,n,n,n
O=C(CCNC(=O)c1ccc([N+](=O)[O-])cc1)NCCc1ccccc1,n,n,n,n,n,n
Cc1ccc2nc3n(c(=O)c2c1)-c1cc(Cl)ccc1C(=O)NC3Cc1ccccc1 (stereo unspecified),n,n,n,n,x,x
Oc1ccc(/C=N/N=C/c2ccc(O)cc2)cc1,n,n,n,n,n,n
CCc1c(O)nc(SCC(=O)c2ccccc2)n(-c2ccccc2)c1=O,24,n,n,n,n,n
O=[N+]([O-])c1ccc(Nc2ccccc2)c2nonc12,n,n,n,n,n,n
Cc1ccc(CN(Cc2cc3cc(C)ccc3[nH]c2=O)C(=O)N2CCOCC2)cc1,n,n,n,n,n,n
Cc1ccc(C(=O)NC2CCN(C(=O)Nc3ccccc3)CC2)cc1,n,n,n,n,n,n
CCOc1ccccc1NC(=O)C1C2C=CC(O2)C1C(=O)O (stereo unspecified),23,n,n,n,n,n
CCC(=O)OC1(C)C(=O)C=C2C=C(CCCC(=O)OC)OC=C2C1=O (stereo unspecified),n,16,n,n,n,n
Cc1cc(C(=O)COC(=O)c2cccnc2Cl)c(C)n1C,n,35,n,n,n,n
O=C(NCc1ccco1)C1CC(c2ccccc2C(F)(F)F)=NO1 (stereo unspecified),n,n,n,n,n,n
COC(=O)c1cc(NS(=O)(=O)c2ccc(N3CCCCC3)c([N+](=O)[O-])c2)cc(C(=O)OC)c1,n,n,69,n,n,n
O=S(=O)(/N=C(/NS(=O)(=O)c1ccccc1)c1ccccc1)c1ccccc1,n,n,n,n,n,n
Cc1ccc(C(=O)ONc2ccc(N=O)cc2)cc1,n,n,n,n,n,n
CCOc1ccc(N2C(=O)CC(SCCN)C2=O)cc1 (stereo unspecified),22,n,n,n,n,n
Cc1c(-c2ccc(OCc3ccccc3)cc2)nc2ccccc2c1C(=O)O,n,n,n,n,n,n
Cc1cccc(/C=C/C(=O)c2ccc(N3CCOCC3)cc2)c1,n,n,n,n,x,x
